The values that follow come from ChEMBL document CHEMBL1134600, “Synthesis and evaluation of cryptolepine analogues for their potential as new antimalarial agents” (J Med Chem, 2001).

Where “and” joins values, the source holds several entries; their conditions need not be identical. Equal entries are not always repeated.

Assay [1] concerns the target T1, Histidine-rich protein PFHRP-II (Plasmodium falciparum) (UniProt P05227).
T1 sequence (whole entry): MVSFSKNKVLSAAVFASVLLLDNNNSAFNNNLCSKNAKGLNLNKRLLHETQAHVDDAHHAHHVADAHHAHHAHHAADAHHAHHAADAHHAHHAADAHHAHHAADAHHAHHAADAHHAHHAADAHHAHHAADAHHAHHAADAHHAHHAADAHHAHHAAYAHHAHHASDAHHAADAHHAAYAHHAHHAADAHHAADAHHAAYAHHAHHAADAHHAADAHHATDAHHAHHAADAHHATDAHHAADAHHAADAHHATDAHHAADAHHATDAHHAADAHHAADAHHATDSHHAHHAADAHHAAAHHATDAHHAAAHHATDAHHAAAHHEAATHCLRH
In words: Inhibition of beta-hematin formation; No. In kind it is functional.

Assay [2] deals with Plasmodium falciparum. The assay can be described thus: In vitro inhibitory activity against chloroquine-resistant Plasmodium falciparum K1. In kind it is functional, organism-based. The essentials: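 Early ring-stage parasites in human A+ erythrocytes, RPMI 1640 with A+ serum and glucose. Twofold serial dilutions in duplicate from DMSO stocks (final DMSO ≤0.5%), 2.5% hematocrit, 1% parasitemia. Incubated 48 h at 37 °C under 93% N2/3% O2/4% CO2. Growth read as parasite lactate dehydrogenase activity (APAD/NBT reagent, 15 min, OD 550 nm). IC50 by linear regression, at least three separate determinations.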

The test system of assay [3] is Plasmodium falciparum. The assay can be described thus: In vitro inhibitory activity against chloroquine-sensitive Plasmodium falciparum HB3.
In assay [4] the test system is MAC15A. The assay can be described thus: Cytotoxicity against MAC15a cells when the drug is exposed for a time of 1 hr. In kind it is functional, cell-based. The note with it: Mus musculus.
Assay [5] concerns A549. The assay can be described thus: Cytotoxicity against A549 cells when the drug is exposed for a time of 1 hr. In kind it is functional, cell-based. The note with it: Homo sapiens, A549, 1 h.
Assay [6] relates to DLD-1. In words: Cytotoxicity against DLD-1 cells when the drug is exposed for a time of 96 hrS. In kind it is functional, cell-based. The note with it: Homo sapiens, DLD-1, 96 h.
The subject of assay [7] is A549. The assay can be described thus: Cytotoxicity against A549 cells when the drug is exposed for a time of 96 hrs. The note with it: Homo sapiens, A549, 96 h. In kind it is functional, cell-based.
Assay [8] relates to DLD-1. In words: Cytotoxicity against DLD-1 cells when the drug is exposed for a time of 1 hr. In kind it is functional, cell-based. The note with it: Homo sapiens, DLD-1, 1 h.
Assay [9] has as its system MAC15A. The assay can be described thus: Cytotoxicity against MAC15a cells when the drug is exposed for a time of 96 hr. In kind it is functional, cell-based. The note with it: Mus musculus.
In assay [10] the target is T1, Histidine-rich protein PFHRP-II (Plasmodium falciparum). The assay can be described thus: Inhibition of beta-hematin formation; Yes. In kind it is functional.
In assay [11] the test system is Mus musculus. The assay can be described thus: Inhibitory activity against Plasmodium berghei (ANKA) in mice at a dose of 20 mg/kg for 4 days. In kind it is functional. Also on record: scale not given: the % may be the effect or the level left. The essentials: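 Peters' 4-day suppressive test. Female BALB/c mice (18-20 g) were inoculated iv with 1 × 10⁷ P. berghei ANKA-infected erythrocytes. Drug was given ip in 0.2 mL daily for 4 consecutive days, 5 mice per group, with chloroquine diphosphate as positive control. Blood smears were taken on day 5. % suppression of parasitemia was calculated against untreated infected controls for each dose.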

The term IC50 denotes the concentration at which inhibition is half-maximal.

For the compound `O=C(O)c1c2nc3ccccc3c-2[nH]c2ccccc12`, the inhibition result in assay [1] is “No inhibition”. The same compound gave an IC50 in [2] of over 100 µM.

For `c1ccc2nc3c(cc2c1)[nH]c1ccccc13` [QUINDOLINE], in [1], the inhibition result is “No inhibition”. The compound further registered a 50% inhibitory concentration (IC50) in assay [2] of over 100 µM.

In the case of `C[n+]1c2ccc(Br)cc2cc2[nH]c3ccccc3c21.[I-]`, the half-maximal inhibitory concentration (IC50) in [3] was 0.45 µM; in [4] it was over 100 µM; in [5], over 100 µM; in [6] it was 2.29 µM; in assay [7], 2.07 µM; in [8], over 100 µM. Also, the IC50 in assay [9] was determined as 5.79 µM; in [2], 0.26 µM. Moreover, the “beta-hematin formation inhibition (yes/no)” value in [10] is listed as “Inhibition”.

In the case of `CC(=O)Nc1ccc2[n-]c3cc4ccccc4[n+](C)c3c2c1`, the half-maximal inhibitory concentration (IC50) is 0.47 µM in [3]; over 100 µM in assay [4]; over 100 µM in assay [5]; 20.4 µM in assay [6]; 5.04 µM in [7]; over 100 µM in [8]. The figures for the IC50 in [9] and in assay [2] were 15.5 µM and 0.52 µM, respectively. Besides, the Activity in [11] is 13.3% and 14.7%.

As to `C[n+]1c2ccccc2cc2[nH]c3ccc(Br)cc3c21.[I-]`, the IC50 in [3] stood at 0.19 µM; in assay [4], 66.2 µM; in assay [2] it was 0.26 µM. For the same compound, the “beta-hematin formation inhibition (yes/no)” value in assay [10] is given as “Inhibition”.

As to `NC(=O)c1c2nc3ccccc3c-2[nH]c2ccccc12`, the inhibition result in assay [1] is “No inhibition”. Further, the IC50 in assay [2] was over 100 µM.

For the compound `C[n+]1c2ccccc2c(Cl)c2[nH]c3cc(Br)ccc3c21`, the IC50 in assay [4] turned out to be 23.1 µM; in assay [2] it was 7.18 µM.

For the compound `C[n+]1c2ccc(Br)cc2cc2[nH]c3ccc(Br)cc3c21.[I-]`, the IC50 in assay [3] was 0.026 µM; in assay [9], 6.04 µM; in assay [2], 0.049 µM. Also, the “beta-hematin formation inhibition (yes/no)” value in assay [10] is on record as “Inhibition”.

As to `CCN(CC)CCCC(C)Nc1ccnc2cc(Cl)ccc12.O=P(O)(O)O.O=P(O)(O)O` (centres undefined) [CHLOROQUINE PHOSPHATE], the “beta-hematin formation inhibition (yes/no)” value in assay [10] is given as “Inhibition”.

As to `C[n+]1c2ccc(Br)cc2c(Cl)c2[nH]c3ccccc3c21`, the IC50 in [2] worked out at 4.75 µM.

`C[n+]1c2ccccc2c(Cl)c2[nH]c3ccc(Cl)cc3c21` showed an IC50 in assay [2] of 7.62 µM.

Turning to `C[n+]1c2ccccc2cc2[n-]c3c([N+](=O)[O-])cccc3c21`, the IC50 in assay [3] was 4.14 µM; in [4], over 100 µM; in assay [5], over 100 µM; in assay [8], over 100 µM; in assay [2], 6.92 µM. In addition, the Activity in assay [11] is 11.9% and 23.5%.

Take `C[n+]1c2ccccc2c(Cl)c2[nH]c3cc(Cl)ccc3c21`: the IC50 is 14.4 µM in [4] and 27 µM in assay [2].

As to `C[n+]1c2ccccc2cc2[nH]c3ccccc3c21` [CRYPTOLEPTINE IODIDE], the IC50 in assay [4] was determined as 67.2 µM; in assay [5], 61.4 µM; in assay [6], 1.44 µM; in assay [7], 0.55 µM; in [8], 93 µM; in [9], 9.65 µM. In assay [2], 0.44 µM corresponded to half-maximal inhibition (IC50). Besides, the inhibition result in assay [10] is given as “Inhibition”.

As to `C[n+]1c2ccccc2cc2[n-]c3ccc([N+](=O)[O-])cc3c21`, the IC50 is 0.14 µM in assay [3]; 35.4 µM in assay [4]; 35.6 µM in assay [5]; 48.9 µM in assay [8]; 0.65 µM in [2]. Moreover, the “beta-hematin formation inhibition (yes/no)” value in assay [10] was “Inhibition”.

For the compound `C[n+]1c2ccccc2c(Cl)c2[nH]c3ccccc3c21`, the concentration for half-maximal inhibition (IC50) in assay [3] was found to be 1.67 µM; in [4], 30.5 µM; in [2], 0.24 µM.

In the case of `C[n+]1c2ccccc2cc2[n-]c3c([N+](=O)[O-])cc([N+](=O)[O-])cc3c21`, the IC50 in assay [3] was 0.45 µM; in [4], 28.5 µM; in assay [5], over 100 µM; in assay [8], over 100 µM; in [2] it was 0.65 µM. In addition, the Activity in [11] was 20.3% and 30.2%. Also, in assay [10], the “beta-hematin formation inhibition (yes/no)” value is “Inhibition”.
